Source: ChEMBL document CHEMBL4177771, “Endoplasmic Reticulum-Localized Two-Photon-Absorbing Boron Dipyrromethenes as Advanced Photosensitizers for Photodynamic Therapy” (J Med Chem, 2018)
One block for each molecule: values may come before it. Activity calls are given as the source filed them. No cut-off for these calls is given here.

How the values were obtained:
[1] = Drug uptake in mitochondria of human HeLa cells at 4 uM after 4 hrs by Mito-tracker green-based confocal microscopic method; assay type: ADME
Procedure, shortened: (§1)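 Cells on glass-bottom dishes given 2 μM for 2 h or 4 μM for 4 h at 37 °C. After PBS washes, stained in HBSS with 0.2 μM ER-tracker or Mito-tracker green for 15 min at 37 °C. Confocal imaging: trackers excited at 488 nm, emission 500–570 nm; BODIPY excited at 633 nm, emission 650–760 nm.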

[2] = Drug uptake in endoplasmic reticulum of human HepG2 cells at 4 uM after 4 hrs by ER-tracker green-based confocal microscopic method; assay type: ADME, subcellular; settings: hepg2, 4 h; procedure, shortened: as §1
[3] = Drug uptake in lysosome of human HeLa cells at 4 uM after 4 hrs by […]-based confocal microscopic method; assay type: ADME, subcellular
[4] = Drug uptake in mitochondria of human HepG2 cells at 4 uM after 4 hrs by Mito-tracker green-based confocal microscopic method; assay type: ADME; settings: hepg2, 4 h; procedure, shortened: as §1
[5] = Drug uptake in lysosome of human HepG2 cells at 4 uM after 4 hrs by […]-based confocal microscopic method; assay type: ADME, subcellular; settings: hepg2, 4 h
[6] = Drug uptake in endoplasmic reticulum of human HeLa cells at 4 uM after 4 hrs by ER-tracker green-based confocal microscopic method; assay type: ADME, subcellular; procedure, shortened: as §1
[7] = Induction of singlet oxygen generation in PBS assessed as increase in decay of DPBF at 2 uM by spectroscopic method; assay type: functional
HeLa [8] = assay: Induction of apoptosis in human HeLa cells at 2 uM incubated in dark for 2 hrs measured after 3 hrs by propidium iodide staining-based laser scanning microscopic method; assay type: cell-based
Procedure, shortened: (§2)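 HeLa cells given 2 μM for 2 h, rinsed and re-fed. Irradiated with 800 nm laser (400 mW) for 10 min at 37 °C, 5% CO2; dark controls kept unirradiated. After 3 h, stained with PI (50 μg in 1 mL PBS) for 10 min, rinsed. Imaged with PI excited at 488 nm (550–700 nm) and BODIPY at 633 nm (640–735 nm), plus bright field.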

HepG2 [9] = assay: Photocytotoxicity against human HepG2 cells assessed as decrease in cell viability at 0.19 uM preincubated in dark for 2 hrs followed by illumination by halogen lamp for 20 mins by MTT assay relative to control; assay type: functional
Procedure, shortened: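 Light-dose study: HepG2 cells given 0.19 μM for 2 h, washed twice with PBS, re-fed, then illuminated with halogen lamp (λ > 610 nm, 40 mW cm−2) for 10, 15, 20 or 25 min. Viability by MTT (4 h, 37 °C), DMSO, absorbance at 490 nm.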

HepG2 [10] = assay: Induction of endoplasmic reticulum stress in human HepG2 cells assessed as upregulation of GRP78 expression at 0.15 uM after 4 to 8 hrs in presence of light by Western blot method; assay type: functional, cell-based
Procedure, shortened: (§3)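 HepG2 cells in 60 mm dishes treated with 150 nM in RPMI 1640, with or without illumination (λ > 610 nm). Lysed in RIPA buffer at 2, 4, 6 and 8 h after PDT. Equal protein run on 10% polyacrylamide gels and transferred to PVDF. Blocked in 5% nonfat milk, probed for GRP78, CHOP and actin, with HRP chemiluminescent detection. Control cells were illuminated without compound.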

[11] = Drug uptake in endoplasmic reticulum of human HepG2 cells at 2 uM after 2 hrs by ER-tracker green-based confocal microscopic method; assay type: ADME, subcellular; settings: hepg2, 2 h; procedure, shortened: as §1
HepG2 [12] = assay: Increase in intracellular calcium levels in human HepG2 cells at 0.05 to 0.8 uM after 2 hrs in presence of light by fluo-3 AM dye-based fluorescence assay relative to control; assay type: functional
Procedure, shortened: (§4)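 HepG2 cells in 96-well plates given 0.05–0.8 μM in RPMI 1640 for 2 h, with or without illumination (λ > 610 nm). Afterwards washed, loaded with Fluo-3 AM (2.5 μM in HBSS) for 1 h at 37 °C in dark. Washed, re-fed with HBSS, fluorescence read at 485/535 nm. Mean with SEM of three independent experiments.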

[13] = Drug uptake in lysosome of human HeLa cells at 2 uM after 2 hrs by […]-based confocal microscopic method; assay type: ADME, subcellular
HepG2 [14] = assay: Photocytotoxicity against human HepG2 cells assessed as decrease in cell viability preincubated in dark for 2 hrs followed by illumination by halogen lamp for 20 mins by MTT assay; assay type: functional, cell-based
Procedure, shortened: (§5)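 Cells seeded at 2 × 10^5 cells mL−1 in 96-well plates 24 h before; 2 h dark incubation with compound (0.0125–0.4 μM or 0.5–8 μM), PBS wash, re-feed. Then 300 W halogen lamp with red filter (λ > 610 nm), 40 mW cm−2, 20 min at r.t. (48 J cm−2). MTT read-out at 490 nm. IC50 = concentration killing 50% of cells. Three independent experiments, quadruplicate.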

[15] = Dark toxicity against human HeLa cells assessed as decrease in cell viability at 0.0125 to 0.4 uM incubated for 2 hrs by MTT assay; assay type: cell-based
Procedure, shortened: (§6)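 Cells seeded at 2 × 10^5 cells mL−1 in 96-well plates 24 h before; incubated with compound (0.4–0.0125 μM or 8–0.5 μM series) in dark 2 h, washed with PBS, re-fed, kept unirradiated. MTT (3 mg mL−1) added, 4 h at 37 °C, DMSO added, absorbance at 490 nm. Mean ± SEM of three independent experiments, each in quadruplicate. HepG2 cells were grown in RPMI 1640 and HeLa in DMEM.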

[16] = Induction of singlet oxygen generation in DMF assessed as increase in decay of DPBF at 1 uM by spectroscopic method
HeLa [17] = assay: Induction of apoptosis in human HeLa cells at 2 uM preincubated in dark for 2 hrs followed by two photon irradiation for 10 mins measured after 3 hrs by propidium iodide staining-based laser scanning microscopic method; assay type: functional, cell-based; procedure, shortened: as §2
HeLa [18] = assay: Induction of apoptosis in human HeLa cells assessed as cell shrinkage at 2 uM preincubated in dark for 2 hrs followed by two photon irradiation for 10 mins measured after 3 hrs by bright field microscopic method; assay type: functional, cell-based; procedure, shortened: as §2
HepG2 [19] = assay: Induction of endoplasmic reticulum stress in human HepG2 cells assessed as upregulation of GRP78 expression at 0.15 uM after 4 to 8 hrs in absence of light by Western blot method; assay type: cell-based; settings: hepg2, 0.15 µM; procedure, shortened: as §3
[20] = Drug uptake in endoplasmic reticulum of human HeLa cells at 2 uM after 2 hrs by ER-tracker green-based confocal microscopic method; assay type: ADME, subcellular; procedure, shortened: as §1
[21] = Drug uptake in mitochondria of human HepG2 cells at 2 uM after 2 hrs by Mito-tracker green-based confocal microscopic method; assay type: ADME; settings: hepg2, 2 h; procedure, shortened: as §1
[22] = Drug uptake in human HepG2 cells at 2 uM after 2 hrs by flow cytometric method; assay type: ADME, cell-based; settings: hepg2, 2 h
Procedure, shortened: (§7)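 Cells in 35 mm dishes incubated in RPMI 1640 at 37 °C, 5% CO2, with 2 μM for 2 h or 4 μM for 4 h. Rinsed, trypsinised, pelleted at 400g, resuspended in HBSS. Flow cytometry on 10^4 cells: excitation 640 nm, emission 720–840 nm. Triplicate; mean ± SD of three independent experiments.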

HepG2 [23] = assay: Increase in intracellular calcium levels in human HepG2 cells at 0.05 to 0.8 uM after 2 hrs in absence of light by fluo-3 AM dye-based fluorescence assay; assay type: ADME, cell-based; settings: hepg2, 2 h; procedure, shortened: as §4
[24] = Dark toxicity against human HepG2 cells assessed as decrease in cell viability at 0.0125 to 0.4 uM incubated for 2 hrs by MTT assay; assay type: cell-based; settings: hepg2, 2 h; procedure, shortened: as §6
[25] = Drug uptake in human HeLa cells at 2 uM incubated for 2 hrs upon one-photon excitation by confocal microscopic method; assay type: ADME, cell-based
Procedure, shortened: (§8)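 HeLa cells (about 1.2 × 10^5) grown overnight on glass-bottom dishes, then treated with 2 μM in medium containing 0.125% v/v DMF and 0.025% v/v Tween 80 for 2 h. Rinsed with PBS and imaged by laser scanning microscopy with 633 nm (one-photon) or 800 nm (two-photon) excitation.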

HepG2 [26] = assay: Ratio of compound activity for induction of reactive oxygen species generation in human HepG2 cells at 0.8 uM in presence of light to in absence of light; assay type: toxicity, cell-based; settings: hepg2, 0.8 µM
Procedure, shortened: (§9)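 HepG2 cells in 96-well plates incubated 2 h with 0.05–0.8 μM in RPMI 1640, washed, then loaded with H2DCFDA (10 μM in HBSS) for 30 min at 37 °C in dark. Washed, re-fed with HBSS, then irradiated (λ > 610 nm) or left dark. Fluorescence read at 485/535 nm. Mean with SEM of three independent experiments.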

HeLa [27] = assay: Photocytotoxicity against human HeLa cells assessed as decrease in cell viability preincubated in dark for 2 hrs followed by illumination by halogen lamp for 20 mins by MTT assay; assay type: functional, cell-based; procedure, shortened: as §5
HepG2 [28] = assay: Induction of reactive oxygen species generation in human HepG2 cells at 0.05 to 0.8 uM after 2 hrs in presence of light by H2DCFDA probe-based fluorescence assay; assay type: functional, cell-based; procedure, shortened: as §9
HepG2 [29] = assay: Induction of reactive oxygen species generation in human HepG2 cells at 0.05 to 0.8 uM after 2 hrs in absence of light by H2DCFDA probe-based fluorescence assay; assay type: cell-based; settings: hepg2, 2 h; procedure, shortened: as §9
[30] = Drug uptake in human HeLa cells at 2 uM incubated for 2 hrs upon two-photon excitation by confocal microscopic method; assay type: ADME, cell-based; procedure, shortened: as §8
[31] = Drug uptake in lysosome of human HepG2 cells at 2 uM after 2 hrs by […]-based confocal microscopic method; assay type: ADME, subcellular; settings: hepg2, 2 h
[32] = Stability of the compound in PBS at 2 uM measured over 25 mins in presence of illumination by halogen lamp; assay type: physicochemical; settings: buffer
[33] = Drug uptake in human HeLa cells at 2 uM after 2 hrs by flow cytometric method; assay type: ADME, cell-based; procedure, shortened: as §7
HepG2 [34] = assay: Induction of endoplasmic reticulum stress in human HepG2 cells assessed as upregulation of CHOP expression at 0.15 uM after 4 to 8 hrs in presence of light by Western blot method; assay type: functional, cell-based; procedure, shortened: as §3
[35] = Drug uptake in mitochondria of human HeLa cells at 2 uM after 2 hrs by Mito-tracker green-based confocal microscopic method; assay type: ADME; procedure, shortened: as §1
HepG2 [36] = assay: Induction of endoplasmic reticulum stress in human HepG2 cells assessed as upregulation of CHOP expression at 0.15 uM after 4 to 8 hrs in absence of light by Western blot method; assay type: cell-based; settings: hepg2, 0.15 µM; procedure, shortened: as §3

Drug uptake [1]: Not Active | Drug uptake [2]: Not Active | Drug uptake [3]: Not Active | Drug uptake [4]: Not Active | Drug uptake [5]: Not Active | Drug uptake [6]: Not Active
SMILES: CCOC(=O)COc1ccc(C2=C3C(C)=C(Br)C(/C=C/c4ccc5c(c4)c4ccccc4n5CCOCCOCCOC)=[N+]3[B-](F)(F)n3c(/C=C/c4ccc5c(c4)c4ccccc4n5CCOCCOCCOC)c(Br)c(C)c32)cc1

Drug uptake [11]: Active | Drug uptake [13]: Not Active | Drug uptake [20]: Active | Drug uptake [21]: Not Active | Drug uptake [22]: Active | Drug uptake [25]: Active | Drug uptake [30]: Active | Drug uptake [31]: Not Active | Stability [32]: Stable | Drug uptake [33]: Active | Drug uptake [35]: Not Active
SMILES: COCCOCCOCCOc1ccc(/C=C/C2=[N+]3C(=C(c4ccc(OCC(=O)NCCc5ccc(S(=O)(=O)NC(=O)NC6CCCCC6)cc5)cc4)c4c(C)c(Br)c(/C=C/c5ccc(OCCOCCOCCOC)cc5)n4[B-]3(F)F)C(C)=C2Br)cc1
Activity [7]: Active | Activity (HeLa [8]): Non-Toxic | Activity (HepG2 [9]): 50% | Activity (HepG2 [10]): Active | fold change (FC) (HepG2 [12]): 3.5 | IC50 (HepG2 [14]): 160 nM | Activity [15]: Non-Toxic | Activity [16]: Active | Activity (HeLa [17]): Active | Activity (HeLa [18]): Active | Activity (HepG2 [19]): Non-Toxic | Activity (HepG2 [23]): Non-Toxic | Activity [24]: Non-Toxic | Ratio (HepG2 [26]): 9 | IC50 (HeLa [27]): 90 nM | Activity (HepG2 [28]): Dose-dependent effect | Activity (HepG2 [29]): Non-Toxic | Activity (HepG2 [34]): Active | Activity (HepG2 [36]): Non-Toxic
